PG9 binder: binds the HIV-1 gp120 antibody PG9; TR-FRET gp120-PG9 antibody binding; inhibition, % at 6.7 µM; hit rate 0.43% among 360,000; AID 624416; in the data active means inhibition above about 8.5%
Rev-erbA mod: modulates human Rev-erb alpha binding to DNA; AID 1259318; P20393; activity, % at 10 µM; Rev-erbα–FITC-DNA binding, fluorescence polarization, 90 min; hit rate 0.79% among 370,000;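 active means activity above about 14%, limit read from the data; passing the limit was not always enough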;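 further: 0% = DMSO wells with 35 nM protein and 100% = DMSO wells with 750 nM protein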
Target sequence (P20393 whole entry, looked up): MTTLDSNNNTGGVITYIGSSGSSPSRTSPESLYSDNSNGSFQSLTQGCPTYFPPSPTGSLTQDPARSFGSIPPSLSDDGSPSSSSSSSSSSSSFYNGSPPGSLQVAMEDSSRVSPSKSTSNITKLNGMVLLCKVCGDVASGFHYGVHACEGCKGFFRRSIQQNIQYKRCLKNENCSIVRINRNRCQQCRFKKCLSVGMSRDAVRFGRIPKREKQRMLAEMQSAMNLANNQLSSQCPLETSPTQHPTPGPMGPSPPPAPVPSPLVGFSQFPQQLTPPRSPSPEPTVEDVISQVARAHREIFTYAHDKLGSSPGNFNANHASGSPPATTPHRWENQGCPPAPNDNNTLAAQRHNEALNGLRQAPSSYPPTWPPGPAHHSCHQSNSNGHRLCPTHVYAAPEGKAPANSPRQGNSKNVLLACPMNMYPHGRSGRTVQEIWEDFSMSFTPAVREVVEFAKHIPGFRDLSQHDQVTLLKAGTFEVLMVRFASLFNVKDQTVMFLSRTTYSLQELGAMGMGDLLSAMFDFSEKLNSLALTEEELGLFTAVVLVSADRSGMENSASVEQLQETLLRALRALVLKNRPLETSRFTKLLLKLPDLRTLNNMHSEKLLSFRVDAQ
NR2E3 ag-1: activates human NR2E3 receptor. Q9Y5X4. CHO-S Gal4-NCOR/VP16-NR2E3 two-hybrid, luciferase. inhibition of corepressor binding, % at 3.98 µM. hit rate 0.35% among 360,000. AID 602229;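 active means inhibition above the mean of all tested compounds plus 3 SD, cut at about 70% in these data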;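 further: 0% = DMSO with NR2E3 transfected cells and 100% = cells lacking NR2E3 construct; higher means lower luciferase signal from less NR2E3 corepressor binding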
PKA-R1A act: activates the PKA-R1A holoenzyme complex | PKA-R1A dissociation, Cy5-IP20 fluorescence polarization; scaled: DMSO 0%, 113 µM cGMP 100% | activation, % at 11.4 µM | hit rate 0.083% among 340,000 | AID 504707;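 active means percent activation above the mean of all tested compounds plus 3 SD, cut at about 19% in these data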;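 further: higher means more PKAc released from R1A so a rise in polarization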
NR2E3 ag-2: agonists of human nuclear receptor NR2E3 | Q9Y5X4 | GST-NR2E3/biotin-RetCOR TR-FRET, 1536-well | inhibition of corepressor binding, % at 4.78 µM | hit rate 0.12% among 320,000 | AID 2300;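 active means percent inhibition above the cutoff of mean plus 3 SD of all tested compounds, set per screening campaign, cut at about 20% in these data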;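 further: 0% = DMSO wells and 100% = biotin wells as full block of FRET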
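Material: NR2E3–RetCOR corepressor complex / Incubation: Compound–protein incubation for 5 h at 4 °C / Dosing: compound at 4.8 µM, single dose / Detection: time-resolved FRET / Benchmarks: high control biotin, low control 0.6% DMSO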
PKA-R2B act: PKA-R2B complex activation | PKA-R2B holoenzyme dissociation, Cy5-IP20 fluorescence polarization; R2B truncated from residue 108, S112A mutant; 0% DMSO only, 100% 113 µM cGMP | activation, % at 11.4 µM | hit rate 0.079% among 340,000 | AID 504700;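 active means activation above a cutoff set at the mean over all compounds plus 3 SD, cut at about 18% in these data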;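 further: higher means more holoenzyme dissociation and a rise in polarization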
PG9 bind confirm: PG9 antibody binding, confirmed. shares compounds with PG9 binder. TR-FRET PG9 antibody binding, biochemical. inhibition, % at 6.7 µM. hit rate 90% among 1,500; in the data active means inhibition above about 9%
PGV04 counter: binds control antibody PGV04 in PG9 binder counter-screen; inhibition, % at 6.7 µM; hit rate 95% among 1,500; TR-FRET PGV04 antibody-gp120 binding, biochemical; shares compounds with PG9 binder; AID 651604; in the data active means inhibition above about 9.5%
PG9 bind DR: PG9 antibody binding, dose response. shares compounds with PG9 binder. TR-FRET PG9 antibody-gp120 binding inhibition. IC50, µM. 95 tested, under 10 active; in the data active means IC50 below about 10 µM
PGV04 binding DR: counter-screen for PG9 binders: binding to control antibody PGV04 | shares compounds with PG9 binder | TR-FRET binding to control antibody PGV04 | IC50, µM | hit rate 20% among 95 | AID 651937
PG126 DR counter: binds control antibody PG126 in PG9 counter-screen | shares compounds with PG9 binder | TR-FRET binding to antibody PG126, counterscreen | IC50, µM | hit rate 20% among 95 | AID 651939
Numbers without * were called inactive. This is a sample that favours compounds with a hit; in the whole collection about 1.6% have one here. Unless noted, no stated cut-off is given here; in the data, active means IC50 below about 9 µM; inactive means the rest.

Screening Cc1cccc2cc(C(c3nnnn3Cc3ccccc3)N3CCN(C)CC3)c(=O)[nH]c12 (configuration not stated) returned NR2E3 ag-1 -16.9, PKA-R1A act -3.6, NR2E3 ag-2 -1.7 and PKA-R2B act 2.0.
Screening COC(=O)CNC(=O)COC(=O)/C=C/c1ccc2ccccc2n1 returned PG9 binder -0.7, Rev-erbA mod 5.5, NR2E3 ag-1 13.9, PKA-R1A act -1.0, NR2E3 ag-2 -1.6 and PKA-R2B act -3.7.
Cc1nc(SCC(=O)Nc2nccs2)c(C#N)c(C)c1C was read as PG9 binder 33.3*, Rev-erbA mod 11.5, NR2E3 ag-1 6.4, PKA-R1A act -5.2, NR2E3 ag-2 5.6, PKA-R2B act 8.0, PG9 bind confirm 43.6* and PGV04 counter 66.1*.
For COC(=O)[C@H](C(C)C)N1Cc2nnn(CC3CCCCC3)c2-c2cc(F)ccc2S1(=O)=O the results were Rev-erbA mod 3.4.
`O=C(N=C1N(CC2CC2)CC2(C=C3CCCCC3n3c(=O)n(-c4ccccc4)c(=O)n32)N1C(=O)OCc1ccccc1)c1ccccc1` (configuration not stated) gave Rev-erbA mod 6.0.
Screening COc1ccc(-n2cc(COC(=O)NCCc3c[nH]c4ccccc34)nn2)cc1 returned Rev-erbA mod -1.5.
For CN(C)S(=O)(=O)c1cccc(NC(=O)COC(=O)c2ccc3ccccc3n2)c1 the results were PG9 binder 0.1, Rev-erbA mod 0.2, NR2E3 ag-1 -4.9, PKA-R1A act 7.3 and PKA-R2B act -3.2.
Screening CCn1c(=S)[nH]c2nc3c(cc2c1=O)CCCC3 returned PG9 binder 21.6*, Rev-erbA mod 17.4, NR2E3 ag-1 -19.4, PKA-R1A act -0.5, NR2E3 ag-2 8.6, PKA-R2B act 2.6, PG9 bind confirm 10.1*, PGV04 counter 9.9*, PG9 bind DR >67.1, PGV04 binding DR inactive and PG126 DR counter inactive.
`CCOC(=O)Cn1cc(CN2CCS(=O)(=O)N(Cc3ccc(Cl)cc3)C(C(=O)OC)C2)nn1` (configuration not stated) gave Rev-erbA mod -5.4.
Screening O=c1[nH]c2cc3c(cc2cc1C(c1nnnn1C1CCCC1)N1CCSCC1)OCCO3 (configuration not stated) returned PG9 binder 21.4*, Rev-erbA mod -4.5, NR2E3 ag-1 1.5, PKA-R1A act -13.5, NR2E3 ag-2 0.1, PKA-R2B act -2.0, PG9 bind confirm 41.6*, PGV04 counter 28.8*, PG9 bind DR inactive, PGV04 binding DR 7.99* and PG126 DR counter 7.79*.
For Cc1ccc2cc(CN(C(=O)c3cccs3)c3ccccc3)c(=O)[nH]c2c1 the results were PG9 binder 14.2*, Rev-erbA mod 20.5, NR2E3 ag-1 -1.0, PKA-R1A act -4.3, NR2E3 ag-2 6.9, PKA-R2B act 2.5, PG9 bind confirm 20.9* and PGV04 counter 33.3*.
CCCCC1=CC2=C(c3ccco3)C(=O)C(C)(OC(=O)c3ccc(OC)cc3)C(=O)C2=CN1C1CC1 (configuration not stated) was read as PG9 binder 12.2*, Rev-erbA mod 0.1, NR2E3 ag-1 -4.5, PKA-R1A act -5.0, NR2E3 ag-2 8.9, PKA-R2B act 1.6, PG9 bind confirm 21.5* and PGV04 counter 29.4*.
CCc1ccc2oc(C(=O)Nc3ccc(S(N)(=O)=O)cc3)c(C)c2c1 was read as PG9 binder 10.0*, Rev-erbA mod 0.1, NR2E3 ag-1 0.0, PKA-R1A act 3.0, NR2E3 ag-2 5.3, PKA-R2B act -4.5, PG9 bind confirm 14.6* and PGV04 counter 20.9*.
Screening CN(C)CCNC(=O)C(=O)Nc1cc2c3c(c1)CCC(=O)N3CCC2 returned PG9 binder -0.8, Rev-erbA mod -2.0, NR2E3 ag-1 6.4, PKA-R1A act 8.4, NR2E3 ag-2 0.8 and PKA-R2B act -7.2.
Screening Nc1cc(Cl)ccc1C(=O)OCC(=O)NC1CCCCC1 returned PG9 binder 30.5*, Rev-erbA mod 2.9, NR2E3 ag-1 -17.5, PKA-R1A act -2.7, NR2E3 ag-2 16.1, PKA-R2B act -12.5, PG9 bind confirm 29.4* and PGV04 counter 41.4*.
COC(=O)[C@]12C[C@H](CC(=O)NCc3cccc4ccccc34)C(=O)N(Cc3ccco3)C1=C[C@H](C(C)(C)C)O[C@@H]2C was read as Rev-erbA mod -3.6.
For Cc1nc(SCC(=O)Nc2ccccc2Cl)c2c(C)c(C)sc2n1 the results were PG9 binder 18.9*, Rev-erbA mod 15.7, NR2E3 ag-1 -8.2, PKA-R1A act -3.6, NR2E3 ag-2 -1.1, PKA-R2B act -2.9, PG9 bind confirm 12.1* and PGV04 counter 17.2*.
CCn1c2c(c3cc(Br)ccc31)CCC/C2=N\O was read as PG9 binder 16.2*, Rev-erbA mod 13.9, NR2E3 ag-1 12.1, PKA-R1A act -2.3, NR2E3 ag-2 10.8, PKA-R2B act -11.0, PG9 bind confirm 19.8* and PGV04 counter 31.5*.
`Cc1cc(NC(=O)c2ccccc2)n(C)n1` gave PG9 binder 1.0, Rev-erbA mod -0.3, NR2E3 ag-1 22.4, PKA-R1A act 4.1, NR2E3 ag-2 -1.5 and PKA-R2B act -1.3.
For O=C(NCc1ccc(F)c(F)c1)c1ccc(-c2ccc(F)c(F)c2)c2ccoc12 the results were PG9 binder -2.1, Rev-erbA mod 0.6 and NR2E3 ag-1 -37.0.
For O=C(Nc1ccc(F)cc1)c1ccc(COc2ccccc2)cc1 the results were PG9 binder 9.6*, Rev-erbA mod -0.2, NR2E3 ag-1 -10.6, PKA-R1A act 5.7, NR2E3 ag-2 4.1, PKA-R2B act 9.6, PG9 bind confirm 46.4* and PGV04 counter 55.8*.

Screens: PubChem BioAssay, several laboratories
